Laboratory results as given in article PMC7226286 (Cancer Science, 2020).

System: STAT3 and RAF/MEK/ERK pathways in SAS xenograft tumors
Experiment: Western blot of SAS xenograft tumor lysates
Type: in vivo, mice
Conditions: day 12, 6 hours after final administration
Method in brief: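 Male BALB/c nude mice (6 weeks old) bearing subcutaneous SAS oral tumours; test compound (50 or 60 mg/kg), a kinase inhibitor (10 mg/kg), the combination or vehicle given orally, 5 days on/2 off from day 1 (palpable tumours). Day 12: tumours (n = 3) excised 6 h after last dose, snap-frozen, lysed; immunoblot for pY705-STAT3, STAT3, pT202/Y204-ERK1/2, ERK1/2, survivin, β-actin.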

CNC(=O)c1cc(Oc2ccc(NC(=O)Nc3ccc(Cl)c(C(F)(F)F)c3)cc2)ccn1 [Sorafenib]
phospho‐ERK in tumor tissues: clearly reduced
phospho‐STAT3 in tumor tissues: clearly reduced
survivin in tumor tissues: moderately suppressed
